We go through 2 compounds from ChEMBL document CHEMBL3352384, “Synthesis and biological activity of new salicylanilide N,N-disubstituted carbamates and thiocarbamates” (Bioorg Med Chem, 2014).

SMILES strings stand for the structures. In brackets after ≈: the same amount, converted by molar mass. Where only a bound is given, the exact number is not on record here.

Tested on in the first data set: not listed separately
Put plainly: Selectivity index, ratio of IC50 for human HepG2 cells to MIC for Trichophyton mentagrophytes 445.
Settings: not given
`CN(C)C(=S)Oc1ccc(Cl)cc1C(=O)Nc1ccc(C(F)(F)F)cc1`: the “Selectivity Index” value was below 1.

The test system of another data set is Mycobacterium avium. Description: Antimycobacterial activity against Isoniazid, rifampicin, ofloxacin and ethambutol-resistant Mycobacterium avium 330/88 assessed as complete growth inhibition after 21 days. Conditions: 330/88, 504 h. It is filed as functional. In short, it runs like this: (§1)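 M. tuberculosis 331/88 (H37Rv) inoculum diluted 10-3, M. avium 330/88 diluted 10-5. MIC is the lowest concentration giving complete growth inhibition. Isoniazid and p-aminosalicylic acid as references. Quadruplicate, repeated twice.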
One may read the MIC as the lowest concentration that inhibits growth of the organism. With `NNC(=O)c1ccncc1` [ISONIAZID], the minimal inhibitory concentration (MIC) was above 250 µM.
Still for that read-out and setting: the value for `CN(C)C(=S)Oc1ccc(Cl)cc1C(=O)Nc1ccc(C(F)(F)F)cc1` was 16 µM (≈ 6.45 µg/mL).

A further data set deals with Mycobacterium kansasii. Description: Antimycobacterial activity against Mycobacterium kansasii 235/80 assessed as complete growth inhibition after 7 days. The following applies: 235/80, 168 h. It is filed as functional. In short, it runs like this: (§2)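 Dilutions of M. kansasii inoculum were 10-4 for strain 235/80 and 10-5 for clinical isolate 6509/96. MIC was the lowest concentration giving complete growth inhibition, run in quadruplicate and repeated twice.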
Consider `NNC(=O)c1ccncc1` [ISONIAZID], for which the MIC is above 250 µM.
Same read-out and setting: the value for `CN(C)C(=S)Oc1ccc(Cl)cc1C(=O)Nc1ccc(C(F)(F)F)cc1` was 16 µM (≈ 6.45 µg/mL).

Another data set has as its system Mycobacterium kansasii. Description: Antimycobacterial activity against clinical isolate Mycobacterium kansasii 6509/96 assessed as complete growth inhibition after 14 days. It is filed as functional. The following applies: 6509/96, 336 h. The method, boiled down:
as §2
Regarding `NNC(=O)c1ccncc1` [ISONIAZID], the MIC was 4 µM (≈ 0.549 µg/mL).
Still for that read-out and setting: the value for `CN(C)C(=S)Oc1ccc(Cl)cc1C(=O)Nc1ccc(C(F)(F)F)cc1` was 32 µM (≈ 12.9 µg/mL).

For the next data set, the system named is Trichophyton mentagrophytes. Description: Antimicrobial activity against Trichophyton mentagrophytes 445 after 72 hrs by microdilution method. Conditions: Trichophyton mentagrophytes, 445, 72 h. It is filed as functional. The method, boiled down: (§3)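 Broth microdilution in RPMI 1640 with glutamine, with fluconazole and amphotericin B as references. For filamentous fungi, MIC is expressed as the IC50, i.e. the concentration giving 50% growth reduction versus control. Each determination was done twice.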
In general terms: In broth dilution the organism is exposed to a series of concentrations in liquid medium.
`CN(C)C(=S)Oc1ccc(Cl)cc1C(=O)Nc1ccc(C(F)(F)F)cc1` displayed an MIC of 500 µM (≈ 201 µg/mL).

The test system of a further data set is Mycobacterium kansasii. Description: Antimycobacterial activity against Mycobacterium kansasii 235/80 assessed as complete growth inhibition after 21 days. It is filed as functional. The following applies: 235/80, 504 h. The method, boiled down: as §2
As for `NNC(=O)c1ccncc1` [ISONIAZID], the MIC was above 250 µM.
`CN(C)C(=S)Oc1ccc(Cl)cc1C(=O)Nc1ccc(C(F)(F)F)cc1`: the minimum inhibitory concentration (MIC) amounted to 32 µM (≈ 12.9 µg/mL).

In another data set the test system is Mycobacterium tuberculosis. Put plainly: Antimycobacterial activity against Mycobacterium tuberculosis H37Rv 331/88 assessed as complete growth inhibition after 21 days. It is filed as functional. Conditions: H37Rv 331/88, 504 h. In short, it runs like this: as §1
Regarding `NNC(=O)c1ccncc1` [ISONIAZID], the MIC was found to be 1 µM (≈ 0.137 µg/mL).
Same read-out and setting: the value for `CN(C)C(=S)Oc1ccc(Cl)cc1C(=O)Nc1ccc(C(F)(F)F)cc1` was 4 µM (≈ 1.61 µg/mL).

A further data set deals with Mycobacterium tuberculosis. Put plainly: Antimycobacterial activity against Mycobacterium tuberculosis H37Rv 331/88 assessed as complete growth inhibition after 14 days. It is filed as functional. Conditions: H37Rv 331/88, 336 h. The method, boiled down: as §1
As for `NNC(=O)c1ccncc1` [ISONIAZID], the MIC is 0.5 µM (≈ 0.0686 µg/mL).
On the same count and under the same terms, as for `CN(C)C(=S)Oc1ccc(Cl)cc1C(=O)Nc1ccc(C(F)(F)F)cc1`, the figure is 4 µM (≈ 1.61 µg/mL).

In a further data set the test system is Staphylococcus epidermidis. Put plainly: Antimicrobial activity against Staphylococcus epidermidis H 6966/08 after 24 hrs by microdilution method. It is filed as functional. Conditions: H 6966/08, 24 h. The method, boiled down: (§4)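 Broth microdilution in Mueller-Hinton broth, compounds dissolved in DMSO, final concentrations 500 to 0.49 µM. Benzylpenicillin and bacitracin were run as comparators. MIC was taken as 95% (IC95) or greater growth reduction versus control. Each determination was done twice.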
For `CN(C)C(=S)Oc1ccc(Cl)cc1C(=O)Nc1ccc(C(F)(F)F)cc1`, the minimum inhibitory concentration (MIC) turned out to be 31.2 µM (≈ 12.6 µg/mL).

The subject of a further data set is Staphylococcus aureus. Put plainly: Antimicrobial activity against Staphylococcus aureus CCM 4516/08 after 24 hrs by microdilution method. It is filed as functional. Conditions: CCM 4516/08, 24 h. The method, boiled down:
(§5)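 Mueller-Hinton broth microdilution; compounds dissolved in DMSO, final concentrations 500 to 0.49 µM. […] Benzylpenicillin and bacitracin as comparators. Each determination done twice.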
Compound `CN(C)C(=S)Oc1ccc(Cl)cc1C(=O)Nc1ccc(C(F)(F)F)cc1` displayed an MIC of 7.81 µM (≈ 3.15 µg/mL).

A further data set relates to Mycobacterium kansasii. Description: Antimycobacterial activity against Mycobacterium kansasii 235/80 assessed as complete growth inhibition after 14 days. It is filed as functional. Conditions: 235/80, 336 h. In short, it runs like this: as §2
Regarding `NNC(=O)c1ccncc1` [ISONIAZID], the minimum inhibitory concentration (MIC) was above 250 µM.
Still for that read-out and setting: the value for `CN(C)C(=S)Oc1ccc(Cl)cc1C(=O)Nc1ccc(C(F)(F)F)cc1` was 32 µM (≈ 12.9 µg/mL).

Another data set concerns Staphylococcus aureus. Put plainly: Antimicrobial activity against methicillin-resistant Staphylococcus aureus H 5996/08 after 48 hrs by microdilution method. It is filed as functional. The following applies: H 5996/08, 48 h. The method, boiled down: as §5
For `CN(C)C(=S)Oc1ccc(Cl)cc1C(=O)Nc1ccc(C(F)(F)F)cc1`, the MIC came out at 7.81 µM (≈ 3.15 µg/mL).

Tested on in another data set: not listed separately
Put plainly: Selectivity index, ratio of IC50 for human HepG2 cells to MIC for methicillin-resistant Staphylococcus aureus H 5996/08.
Settings: not given
In short, it runs like this: (§6)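 Selectivity index = HepG2 IC50 / MIC. HepG2 cells (passage 3–4) grown in Eagle's MEM with 10% FBS, L-glutamine and non-essential amino acids. Compounds added from DMSO, eight concentrations in triplicate, tetrazolium-reduction colorimetric read-out. IC50 is the concentration reducing viability to 50% of control; 10% DMSO as 0% viability.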
`CN(C)C(=S)Oc1ccc(Cl)cc1C(=O)Nc1ccc(C(F)(F)F)cc1`: the “Selectivity Index” value is given as 8.6.

Tested on in the next data set: not listed separately
Put plainly: in vitro. Conditions: human, HepG2 cells.
As to `NNC(=O)c1ccncc1` [ISONIAZID], the selectivity ratio is at least 31.3.

Another data set has as its system Enterococcus sp. Put plainly: Antimicrobial activity against Enterococcus sp. J 14365/08 after 48 hrs by microdilution method. It is filed as functional. Conditions: J 14365/08, 48 h. In short, it runs like this:
as §4
`CN(C)C(=S)Oc1ccc(Cl)cc1C(=O)Nc1ccc(C(F)(F)F)cc1`: the minimal inhibitory concentration (MIC) was above 500 µM.

Another data set deals with Staphylococcus aureus. Description: Antimicrobial activity against Staphylococcus aureus CCM 4516/08 after 48 hrs by microdilution method. It is filed as functional. Conditions: CCM 4516/08, 48 h. In short, it runs like this: as §5
In the case of `CN(C)C(=S)Oc1ccc(Cl)cc1C(=O)Nc1ccc(C(F)(F)F)cc1`, the MIC amounted to 7.81 µM (≈ 3.15 µg/mL).

For another data set, the system named is Staphylococcus epidermidis. Put plainly: Antimicrobial activity against Staphylococcus epidermidis H 6966/08 after 48 hrs by microdilution method. It is filed as functional. Conditions: H 6966/08, 48 h. In short, it runs like this:
as §4
`CN(C)C(=S)Oc1ccc(Cl)cc1C(=O)Nc1ccc(C(F)(F)F)cc1`: 31.2 µM (≈ 12.6 µg/mL) was the least that counted as inhibitory (MIC).

The subject of another data set is Mycobacterium avium. Put plainly: Antimycobacterial activity against Isoniazid, rifampicin, ofloxacin and ethambutol-resistant Mycobacterium avium 330/88 assessed as complete growth inhibition after 14 days. It is filed as functional. The following applies: 330/88, 336 h. The method, boiled down: as §1
As to `NNC(=O)c1ccncc1` [ISONIAZID], the MIC was above 250 µM.
Consider `CN(C)C(=S)Oc1ccc(Cl)cc1C(=O)Nc1ccc(C(F)(F)F)cc1`, for which the MIC amounted to 16 µM (≈ 6.45 µg/mL).

Another data set has as its system Trichophyton mentagrophytes. Put plainly: Antimicrobial activity against Trichophyton mentagrophytes 445 after 120 hrs by microdilution method. It is filed as functional. Conditions: Trichophyton mentagrophytes, 445, 120 h. In short, it runs like this:
as §3
In turn, `CN(C)C(=S)Oc1ccc(Cl)cc1C(=O)Nc1ccc(C(F)(F)F)cc1` showed an MIC of 500 µM (≈ 201 µg/mL).

Tested on in another data set: not listed separately
Put plainly: Selectivity index, ratio of IC50 for human HepG2 cells to MIC for Mycobacterium tuberculosis H37Rv. It is filed as toxicity, cell-based. Conditions: read-out: Selectivity Index. The method, boiled down: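 Selectivity index = HepG2 IC50 / MIC. HepG2 cells (passage 3–4) grown in Eagle's MEM with 10% FBS, L-glutamine and non-essential amino acids. Compounds added from DMSO, eight concentrations in triplicate, tetrazolium-reduction colorimetric read-out.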
For the compound `NNC(=O)c1ccncc1` [ISONIAZID], the selectivity ratio was above 250.
Regarding `CN(C)C(=S)Oc1ccc(Cl)cc1C(=O)Nc1ccc(C(F)(F)F)cc1`, the selectivity ratio was 16.8.

Another data set concerns Mycobacterium kansasii. Description: Antimycobacterial activity against clinical isolate Mycobacterium kansasii 6509/96 assessed as complete growth inhibition after 7 days. It is filed as functional. The following applies: 6509/96, 168 h. In short, it runs like this:
as §2
Regarding `NNC(=O)c1ccncc1` [ISONIAZID], the MIC was found to be 2 µM (≈ 0.274 µg/mL).
The same measure, in the same setting: as for `CN(C)C(=S)Oc1ccc(Cl)cc1C(=O)Nc1ccc(C(F)(F)F)cc1`, the figure is 16 µM (≈ 6.45 µg/mL).

Another data set has as its system Staphylococcus aureus. Put plainly: Antimicrobial activity against methicillin-resistant Staphylococcus aureus H 5996/08 after 24 hrs by microdilution method. It is filed as functional. Conditions: H 5996/08, 24 h. The method, boiled down: as §5
Regarding `CN(C)C(=S)Oc1ccc(Cl)cc1C(=O)Nc1ccc(C(F)(F)F)cc1`, inhibition of growth (MIC) required 7.81 µM (≈ 3.15 µg/mL).

The next data set relates to HepG2. Description: Cytotoxicity against human HepG2 cells assessed as reduction in cell viability after 24 hrs by MTS assay. It is filed as cell-based. Conditions: HepG2, 24 h. The method, boiled down:
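HepG2 hepatocellular carcinoma cells (passage 3–4) were grown in Eagle's MEM with 10% FBS, 1% L-glutamine and non-essential amino acids. Compounds were added from DMSO at eight concentrations in triplicate, with 10% DMSO as the 0% viability control. Viability was read by tetrazolium salt reduction (CellTiter 96 AQueous One). IC50 is the concentration reducing viability to 50% of control.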
On the technique in general: Tetrazolium dyes change colour on reduction, which living cells bring about.
What is called IC50 is the concentration that gives 50% inhibition. Consider `NNC(=O)c1ccncc1` [ISONIAZID], for which the IC50 is above 250 µM.
On the same count and under the same terms, the value for `CN(C)C(=S)Oc1ccc(Cl)cc1C(=O)Nc1ccc(C(F)(F)F)cc1` was 67.3 µM.

Tested on in the next data set: not listed separately
Put plainly: Inhibition of Mycobacterium tuberculosis H37Rv isocitrate lyase assessed as glyoxylate phenyl hydrazone formation at 10 uM.
Settings: not given
As a reminder, the inhibition is how much of the control response was suppressed. As for `NNC(=O)c1ccncc1` [ISONIAZID], the inhibition is 0%.
Same read-out and setting: as for `CN(C)C(=S)Oc1ccc(Cl)cc1C(=O)Nc1ccc(C(F)(F)F)cc1`, the figure is 12%.

Another data set relates to Mycobacterium kansasii. Description: Antimycobacterial activity against clinical isolate Mycobacterium kansasii 6509/96 assessed as complete growth inhibition after 21 days. It is filed as functional. The following applies: 6509/96, 504 h. In short, it runs like this: as §2
Regarding `NNC(=O)c1ccncc1` [ISONIAZID], the minimum inhibitory concentration (MIC) was 4 µM (≈ 0.549 µg/mL).
For `CN(C)C(=S)Oc1ccc(Cl)cc1C(=O)Nc1ccc(C(F)(F)F)cc1`, the minimal inhibitory concentration (MIC) was 32 µM (≈ 12.9 µg/mL).

Tested on in the next data set: not listed separately
Description: Selectivity index, ratio of IC50 for human HepG2 cells to MIC for atypical mycobacteria.
Settings: not given
In short, it runs like this: as §6
As for `CN(C)C(=S)Oc1ccc(Cl)cc1C(=O)Nc1ccc(C(F)(F)F)cc1`, the “Selectivity Index” value is on record as 2.1.

A further data set has as its system Enterococcus sp. Description: Antimicrobial activity against Enterococcus sp. J 14365/08 after 24 hrs by microdilution method. It is filed as functional. The following applies: J 14365/08, 24 h. The method, boiled down: as §4
As to `CN(C)C(=S)Oc1ccc(Cl)cc1C(=O)Nc1ccc(C(F)(F)F)cc1`, the MIC is above 500 µM.
